Measurements gathered from unrelated publications.
Protocols differ between the studies behind these lines.
Target: Vascular endothelial growth factor receptor 1 (FLT1, Homo sapiens, UniProt P17948)

| Compound | observed | method | concentration | remaining binding |
| --- | --- | --- | --- | --- |
| O=C(c1ccc(Nc2nccc(-c3cc4ccccc4s3)n2)cc1)N1CCC(N2CCCC2)CC1 | binding | competition with immobilised ligand | 1 µM | 46% |
| O=C(Nc1cccnn1)N1CCC(=Cc2cccc(Oc3ccc(C(F)(F)F)cn3)c2)CC1 | cell-free assay | competition with immobilised ligand | 1 µM | 100% |
| Nc1ncc2c(n1)-c1c([nH]c3ccc(C#CC4CC4)cc13)CCCC2 | binding | competition with immobilised ligand | 1 µM | 91% |
| c1cnn2ncc(-c3ccnc(N4CCC45COC5)n3)c2c1 | binding |  | 1 µM | 87% |
| O=C1CCc2cc(Nc3cc(OC4CCOCC4)c([N+](=O)[O-])cc3Cl)ccc2N1 | cell-free assay | competition with immobilised ligand | 1 µM | 100% |
| O=C(c1ccc(Nc2ncc(Cl)c(-c3cc4ccccc4s3)n2)cc1)N1CCC(N2CCCC2)CC1 | binding | competition with immobilised ligand | 1 µM | 6.2% |
| O=c1nc(-c2ccccn2)sc2ccccc12 | cell-free assay | competition with immobilised ligand | 1 µM | 100% |
| Cc1cnc(Nc2ccc(C(=O)N3CCC(N4CCCC4)CC3)cc2)nc1-c1cc2ccccc2s1 | binding | competition with immobilised ligand | 1 µM | 4.4% |
| F[C@@H]1CCN(c2nccc(-c3cnn4ncccc34)n2)C1 | binding |  | 1 µM | 100% |
| CCN1CCN(Cc2ccc(C(=O)Nc3ccc(C)c(Oc4ccc5c(c4)CC(=O)N5)c3)cc2C(F)(F)F)CC1 | binding | competition with immobilised ligand | 1 µM | 63% |
| COc1ccnn2ncc(-c3ccnc(N(C)C)n3)c12 | binding |  | 1 µM | 100% |
| CS(=O)(=O)c1cc(C2(NC(=O)c3cncc4c3cnn4-c3ccc(F)cc3)CC2)ccn1 | cell-free assay | competition with immobilised ligand | 1 µM | 100% |
| CN(c1nccc(-c2cnn3ncccc23)n1)C1CC1 | binding |  | 1 µM | 100% |
| COc1cnc(Nc2cccc(S(N)(=O)=O)c2)nc1N1CCN(c2ccccc2)CC1 | binding | competition with immobilised ligand | 1 µM | 97% |
| c1cncc(-c2cccc(Nc3nccc(NC4CCCCC4)n3)c2)c1 | binding | competition with immobilised ligand | 10 µM | 71% |
| CN([C@@H]1CCc2c(CC(=O)O)c3cc(S(C)(=O)=O)ccc3n2C1)S(=O)(=O)c1ccc(F)cc1 | cell-free assay | competition with immobilised ligand | 1 µM | 88% |
| C[C@H]1CCN(c2nccc(-c3cnn4ncccc34)n2)C1 | binding |  | 1 µM | 100% |
| O=C(NCC1CCOCC1)c1n[nH]cc1NC(=O)c1c(F)cccc1F | binding | competition with immobilised ligand | 1 µM | 90% |
| CN(C)c1nccc(-c2cnc3ncccn23)n1 | binding |  | 1 µM | 100% |
| CCOC(=O)c1cc2cc(-c3cc(C(=O)NCc4ccc(C(=O)O)cc4)nn3C)ccc2[nH]1 | cell-free assay | competition with immobilised ligand | 0.1 µM | 97% |
| N[C@@H]1CCN(c2nccc(-c3cnn4ncccc34)n2)C1 | binding |  | 1 µM | 100% |
| CCN(CC)CCCCNc1ncc2cc(-c3cc(OC)cc(OC)c3)c(NC(=O)NC(C)(C)C)nc2n1 | cell-free assay | competition with immobilised ligand | 1 µM | 8% |
